Experimental data collected from several papers.
Protocols differ between the studies behind these lines.

Compound	tested on	assay	test system	setting	measurement	value
COc1cc(OC)c2nccc(N3CCc4c(cc(Cn5ccnc5)cc4-c4cn(C)nc4C(F)(F)F)C3=O)c2c1	–	–	male CD-1 mouse, plasma	intravenous, 3 mg/kg	MRT(0-inf)	0.5 h
CCCCCCn1c(-c2cccc(Cl)c2)n[nH]c1=S	HepG2	cell growth or viability, resazurin	–	10 µM, 24 h	viability	103%
c1ccc(-c2nc(N3CCC(c4ccccn4)C3)c3ccccc3n2)nc1 (centres unmarked)	–	–	female BALB/c mouse, plasma	oral, 12.5 mg/kg	MRT(0-inf)	5.9 h
CCc1cc(OC)c2nccc(N3CCc4c(cc(Cn5ccnc5)cc4-c4cn(C)nc4C(F)(F)F)C3=O)c2c1	–	–	male CD-1 mouse, plasma	oral, 50 mg/kg	MRT(0-inf)	2.5 h
COc1ccc2c(c1)c1c(n2CO)CN2CCc3cc(OCc4ccccc4)c(OC)cc3C2C1 (centres unmarked)	HepG2	cell growth or viability	–	5 µM, 24 h	viability	100%
COc1ccc2nccc(N3CCc4c(cc(Cn5ccnc5)cc4-c4cn(C)nc4C(F)(F)F)C3=O)c2c1	–	–	male CD-1 mouse, plasma	intravenous, 3 mg/kg	MRT(0-inf)	0.6 h
CCN(CC)C(=O)[C@@]1(c2ccccc2)C[C@H]1CN	–	–	male cynomolgus monkey, plasma	oral, 30 mg/kg	AUC(0-t)	40000 ng·h/mL
O=C(c1ccc(Oc2ccccc2)cc1Cl)c1c[nH]c2ncnc(N[C@@H]3CC[C@@H](CO)OC3)c12	–	–	cynomolgus monkey, plasma	oral, 10 mg/kg, single dose	AUC(0-t)	82700 ng·h/mL
CN(C(=O)n1cnc(-c2ccc[n+]([O-])c2)c1)C1CCCCC1	–	–	male cynomolgus monkey, plasma	oral, 0.3 mg/kg	AUC(0-t)	452 ng·h/mL
COc1ccc(CCN2CCC(Nc3nc4ccccc4n3Cc3ccc(F)cc3)CC2)cc1	HepG2	cell growth or viability, resazurin	–	100 µM, 24 h	viability	2%
CCOP(=O)(OCC)[C@@H]1C[C@@H](n2cc(-c3ccccc3)nn2)ON1C (racemic)	human T-lymphocyte	cell growth or viability	–	72 h	CC50	> 250 µM
COc1ccc2c(c1)c1c(n2CO)CN2CCc3cc(OC)c(OCC(F)(F)F)cc3C2C1 (centres unmarked)	HepG2	cell growth or viability	–	20 µM, 24 h	viability	74.7%
CCOP(=O)(OCC)[C@@H]1C[C@@H](n2cc(-c3ccccc3F)nn2)ON1C	human T-lymphocyte	cell growth or viability	–	72 h	CC50	> 250 µM
Nc1cc(CNC(=O)c2cc3[nH]ccc3cc2Cl)cc(C(F)(F)F)c1	HEK-293T	cell growth or viability	–	100 µM, 24 h	viability	< 50%
